Results reported in ChEMBL document CHEMBL3769370, “Synthesis and SAR of 4-methyl-5-pentylbenzene-1,3-diol (MPBD), produced by Dictyostelium discoideum” (2016).
Active and inactive are the calls of the source. The calls are words filed in the database; no cut-off is given here.

What was measured:
Type in all cases: functional
[1] = tested on: Bacillus subtilis; assay: Antibacterial activity against Bacillus subtilis at 50 mM after 16 to 24 hrs by disk diffusion assay; settings: read-out: DIZ
Procedure, shortened: (§1)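 Positive-control disks loaded with 50 mM ampicillin solution. Bacteria grown in LB and spread on LB or LP agar, with plates dried 10 min before disks were placed. Disks were 6 mm filter paper, five per plate spaced at least 3 cm apart. Plates held at 37 °C for 16–24 h, then the clearance zone was checked and photographed.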

[2] = tested on: Escherichia coli; assay: Antibacterial activity against Escherichia coli at 50 mM after 16 to 24 hrs by disk diffusion assay; settings: read-out: DIZ; procedure, shortened: as §1
[3] = tested on: Escherichia coli; assay: Antibacterial activity against Escherichia coli at 100 mM after 16 to 24 hrs by disk diffusion assay; settings: for zone of inhibition at 100000 µM: read-out: DIZ
Procedure, shortened: (§2)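 Bacteria grown in Lysogeny broth (LB), spread on LB or lactose peptone (LP) agar, and plates dried 10 min. 6 mm filter-paper disks placed, five per plate, at least 3 cm apart. Each disk loaded with a 100 mM solution of compound. Incubation 16–24 h at 37 °C. Zone of clearance around each disk inspected and photographed.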

[4] = tested on: Bacillus subtilis; assay: Antibacterial activity against Bacillus subtilis at 100 mM after 16 to 24 hrs by disk diffusion assay; settings: for zone of inhibition at 100000 µM: read-out: DIZ; procedure, shortened: as §2

SMILES	zone of inhibition at 100000 µM [3] [mm]	zone of inhibition at 100000 µM [4] [mm]	other results
CC1(C)S[C@@H]2[C@H](NC(=O)[C@H](N)c3ccccc3)C(=O)N2[C@H]1C(=O)O [AMPICILLIN]	–	–	zone of inhibition at 50000 µM [1]: 7 mm; zone of inhibition at 50000 µM [2]: 7 mm
CCCCCc1cc(O)ccc1C	1	1	–
CCCCCc1cc(O)cc(O)c1CCC	4	4	–
CCCCCc1cc(O)cc(O)c1C	5	1	–
CCCCCc1cc(OC)cc(OC)c1C	–	–	Activity [3]: inactive; Activity [4]: inactive
CCCCCc1cc(O)cc(O)c1CC	4	1	–
